ChEMBL document CHEMBL4043181, “A new chemotype inhibitor for the human organic cation transporter 3 (hOCT3)” (Bioorg Med Chem Lett, 2017)

What was measured:
[1] = biological target: T1, Solute carrier family 22 member 1 (Homo sapiens, UniProt O15245); test: Inhibition of human OCT1 expressed in HEK293 cells assessed as decrease in uptake of substrate [3H]MPP+ after 1 min by liquid scintillation counting method; assay type: cell-based
T1 sequence (O15245 whole entry): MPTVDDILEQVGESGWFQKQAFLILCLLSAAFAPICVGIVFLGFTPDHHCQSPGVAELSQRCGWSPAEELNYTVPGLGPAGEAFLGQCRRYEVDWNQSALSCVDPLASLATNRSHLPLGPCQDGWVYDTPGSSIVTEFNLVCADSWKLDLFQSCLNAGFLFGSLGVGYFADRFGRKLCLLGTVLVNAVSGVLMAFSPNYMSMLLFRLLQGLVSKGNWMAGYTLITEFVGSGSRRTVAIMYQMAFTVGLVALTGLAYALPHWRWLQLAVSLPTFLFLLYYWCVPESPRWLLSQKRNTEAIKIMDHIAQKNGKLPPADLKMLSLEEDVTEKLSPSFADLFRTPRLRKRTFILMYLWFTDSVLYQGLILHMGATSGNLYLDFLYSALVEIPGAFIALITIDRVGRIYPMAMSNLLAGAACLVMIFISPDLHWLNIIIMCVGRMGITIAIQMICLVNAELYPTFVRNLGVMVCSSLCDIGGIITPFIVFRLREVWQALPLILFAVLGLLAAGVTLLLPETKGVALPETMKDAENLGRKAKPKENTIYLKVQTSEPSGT
In short: (§1)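 Stably transfected HEK293 cells expressing hOCT1, hOCT2 or hOCT3; 1 min uptake of [3H]MPP+ (1 μM) measured across inhibitor concentrations 10^-8 to 10^-2.5 M. Signal corrected for nonspecific background in empty-vector control cells; data as mean ± SD; IC50 obtained by nonlinear regression.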

[2] = biological target: T2, Solute carrier family 22 member 2 (Homo sapiens, UniProt O15244); test: Inhibition of human OCT2 expressed in HEK293 cells assessed as decrease in uptake of substrate [3H]MPP+ after 1 min by liquid scintillation counting method; assay type: cell-based; in short: as §1
T2 sequence (O15244 whole entry): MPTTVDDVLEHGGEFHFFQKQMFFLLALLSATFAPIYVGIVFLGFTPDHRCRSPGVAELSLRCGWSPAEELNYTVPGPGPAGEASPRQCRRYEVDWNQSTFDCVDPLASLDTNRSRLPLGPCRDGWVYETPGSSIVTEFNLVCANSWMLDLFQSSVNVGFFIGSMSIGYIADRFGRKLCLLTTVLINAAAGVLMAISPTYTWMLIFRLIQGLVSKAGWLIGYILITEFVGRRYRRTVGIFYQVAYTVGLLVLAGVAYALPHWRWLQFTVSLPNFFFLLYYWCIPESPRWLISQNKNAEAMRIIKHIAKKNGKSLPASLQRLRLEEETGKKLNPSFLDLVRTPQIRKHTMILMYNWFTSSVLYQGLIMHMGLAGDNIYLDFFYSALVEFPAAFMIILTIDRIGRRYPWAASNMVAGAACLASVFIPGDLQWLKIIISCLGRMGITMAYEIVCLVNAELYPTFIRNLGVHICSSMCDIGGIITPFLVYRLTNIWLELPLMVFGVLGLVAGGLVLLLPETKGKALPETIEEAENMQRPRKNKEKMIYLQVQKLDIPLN

[3] = organism: Homo sapiens; test: Selectivity ratio of IC50 for human OCT2 expressed in HEK293 cells to IC50 for human OCT3 expressed in HEK293 cells; assay type: cell-based
[4] = biological target: T3, Solute carrier family 22 member 3 (Homo sapiens, UniProt O75751); test: Inhibition of human OCT3 expressed in HEK293 cells assessed as decrease in uptake of substrate [3H]MPP+ after 1 min by liquid scintillation counting method; assay type: cell-based; in short: as §1
T3 sequence (O75751 whole entry): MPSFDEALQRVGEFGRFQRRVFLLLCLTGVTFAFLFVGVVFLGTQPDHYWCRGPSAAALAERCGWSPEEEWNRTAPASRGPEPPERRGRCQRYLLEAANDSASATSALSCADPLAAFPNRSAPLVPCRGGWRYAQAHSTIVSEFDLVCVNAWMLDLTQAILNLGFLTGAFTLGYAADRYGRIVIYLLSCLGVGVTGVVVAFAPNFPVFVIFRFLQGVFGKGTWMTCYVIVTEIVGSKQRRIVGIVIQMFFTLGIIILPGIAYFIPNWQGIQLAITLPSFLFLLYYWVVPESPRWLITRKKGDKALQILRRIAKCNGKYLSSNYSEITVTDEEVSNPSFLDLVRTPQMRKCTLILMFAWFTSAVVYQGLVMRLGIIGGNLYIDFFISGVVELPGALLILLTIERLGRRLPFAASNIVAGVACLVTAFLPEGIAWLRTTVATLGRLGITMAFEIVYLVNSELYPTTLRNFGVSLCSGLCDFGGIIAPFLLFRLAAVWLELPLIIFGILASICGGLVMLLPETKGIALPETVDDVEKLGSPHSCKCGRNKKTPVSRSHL

[5] = biological target: T3, Solute carrier family 22 member 3; test: Competitive inhibition of human OCT3 expressed in HEK293 cells up to 10 uM in presence of varying concentration of MPP+ by Lineweaver-Burk plot analysis; assay type: cell-based
In short: (§2)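 HEK293 cells stably expressing hOCT3; 1 min cellular accumulation of MPP+ (1-150 μM) with or without inhibitor at two concentrations. Uptake corrected for background in non-transporter-expressing control cells. Saturation curves fitted by nonlinear regression to a mixed-model inhibition equation to define mode of inhibition; Lineweaver-Burk transforms used for display.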

[6] = organism: Homo sapiens; test: Selectivity ratio of IC50 for human OCT1 expressed in HEK293 cells to IC50 for human OCT3 expressed in HEK293 cells; assay type: cell-based
[7] = biological target: T3, Solute carrier family 22 member 3; test: Inhibition of OCT3 (unknown origin)
[8] = biological target: T3, Solute carrier family 22 member 3; test: Competitive inhibition of human OCT3 expressed in HEK293 cells in presence of varying concentration of MPP+ by Lineweaver-Burk plot analysis; assay type: cell-based; in short: as §2
[9] = biological target: T3, Solute carrier family 22 member 3; test: Competitive inhibition of human OCT3 expressed in HEK293 cells up to 25 uM in presence of varying concentration of MPP+ by Lineweaver-Burk plot analysis; assay type: cell-based; in short: as §2

SMILES	IC50 [1] [µM]	IC50 [2] [µM]	Ratio IC50 [3]	IC50 [4] [µM]	inhibition (INH) [5]	Ratio IC50 [6]	IC50 [7] [µM]	inhibition (INH) [8]	inhibition (INH) [9]
CC(C)(C)c1ccc(N=C(N)N)cc1	0.9	8.3	< 5	2.2	Active	< 5			
N=C(N)Nc1ccc(F)cc1	22.6	48.3	< 5	27.8		< 5			
N=C(N)N [GUANIDINE]							2200 to 6200		
N=C(N)Nc1cccc(Cl)c1			8			< 5			
Cc1ccc(NC(=N)N)cc1	10	9.3	< 5	4.6		< 5			
N=C(N)Nc1ccc(Cc2ccccc2)cc1	762	96.2	< 5	452		< 5			
NC(N)=Nc1ccc(I)cc1	2.4	4.4	< 5	1.5		< 5			
NC(N)=Nc1cccc(Cl)c1	13.7	60.5		7.6					
N=C(N)Nc1ccccc1 [PHENYLGUANIDINE]	41.1	89	< 5	99.8		< 5			
C=C[C@H]1C[N@@]2CC[C@H]1C[C@H]2[C@H](O)c1ccnc2ccc(OC)cc12 [QUININE]								Active	
N=C(N)Nc1ccc(Cl)cc1	10	18.9	6	2.8		< 5			Active
N=C(N)Nc1ccc(Br)cc1	6.3	11.3	< 5	4.8		< 5			
